Screens as filed in PubChem BioAssay.
Only some compounds are listed: those with a hit (about 2.4% of all), similar ones and a draw of the others.
Myeloid diff 2: myeloid differentiation induction | hit rate 1% among 360,000 | calls only at 10 µM | ER-HoxA9 myeloid progenitors, lysozyme-GFP differentiation, flow cytometry | AID 624256;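 active means normalized GFP-positive differentiation at or above the plate's own cutoff, the solvent-only control mean plus 3 SD; inconclusive means no clear call, values can overlap the other calls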;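 further: cells exposed to compound for four days before flow analysis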
SENP1 inh: SENP1 (human) catalytic domain inhibition; Q9P0U3; recombinant SENP1 catalytic domain, CyPet-SUMO1-YPet FRET cleavage; inhibition, % at 10 µM; hit rate 0.21% among 360,000;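 active means inhibition at least 30% at 10 µM, raw YFP signal under a set limit, fluorescence ratio 0.5 to 1.5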
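Controls: no-enzyme wells low, DMSO-plus-enzyme wells high control. Test system: human recombinant His6-tagged SENP1 catalytic domain enzyme. Reagent: SFCypet-SUMO1-SFYpet FRET protein substrate, 25 nM final. Doses: one dose per compound, 10 µM, 0.5% DMSO. Detection: FRET, CFP and YFP emission. Timing: 50 min reaction at room temperature.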
MT1-MMP act inh: MT1-MMP (human) activation inhibition; P50281; HT1080 RFP-PRO-GFP cells, GFP/RFP ratio fluorescence, overnight; percent of plate control window, DMSO zero; GFP/RFP ratio change, % at 20 µM; hit rate 0.061% among 360,000;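 active means GFP/RFP ratio change of at least 30% with cell ATP level not reduced by more than half and red fluorescence within 50% of control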
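Test system: HT1080 RFP-PRO-GFP cells; Benchmarks: DMSO and RFP-L50D-GFP cell wells; Timing: cells overnight before dosing, compound overnight, 37 °C, 5% CO2; Compound: one 20 µM compound dose with 1% DMSO; Read-out: GFP/RFP fluorescence ratio.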
CendR NRP1 mod: alters CendR peptide binding to human NRP-1. FAM-RPARPAR peptide binding to NRP-1, fluorescence polarization. hit rate 0.85% among 360,000. AID 602438. O14786. inhibition, % at 25 µM;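 active means inhibition or corrected inhibition above about 18%, plus a signal ratio from 0.5 to 1.5, limit read from the data, passing the limit was not always enough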
Target sequence (O14786 whole entry, looked up): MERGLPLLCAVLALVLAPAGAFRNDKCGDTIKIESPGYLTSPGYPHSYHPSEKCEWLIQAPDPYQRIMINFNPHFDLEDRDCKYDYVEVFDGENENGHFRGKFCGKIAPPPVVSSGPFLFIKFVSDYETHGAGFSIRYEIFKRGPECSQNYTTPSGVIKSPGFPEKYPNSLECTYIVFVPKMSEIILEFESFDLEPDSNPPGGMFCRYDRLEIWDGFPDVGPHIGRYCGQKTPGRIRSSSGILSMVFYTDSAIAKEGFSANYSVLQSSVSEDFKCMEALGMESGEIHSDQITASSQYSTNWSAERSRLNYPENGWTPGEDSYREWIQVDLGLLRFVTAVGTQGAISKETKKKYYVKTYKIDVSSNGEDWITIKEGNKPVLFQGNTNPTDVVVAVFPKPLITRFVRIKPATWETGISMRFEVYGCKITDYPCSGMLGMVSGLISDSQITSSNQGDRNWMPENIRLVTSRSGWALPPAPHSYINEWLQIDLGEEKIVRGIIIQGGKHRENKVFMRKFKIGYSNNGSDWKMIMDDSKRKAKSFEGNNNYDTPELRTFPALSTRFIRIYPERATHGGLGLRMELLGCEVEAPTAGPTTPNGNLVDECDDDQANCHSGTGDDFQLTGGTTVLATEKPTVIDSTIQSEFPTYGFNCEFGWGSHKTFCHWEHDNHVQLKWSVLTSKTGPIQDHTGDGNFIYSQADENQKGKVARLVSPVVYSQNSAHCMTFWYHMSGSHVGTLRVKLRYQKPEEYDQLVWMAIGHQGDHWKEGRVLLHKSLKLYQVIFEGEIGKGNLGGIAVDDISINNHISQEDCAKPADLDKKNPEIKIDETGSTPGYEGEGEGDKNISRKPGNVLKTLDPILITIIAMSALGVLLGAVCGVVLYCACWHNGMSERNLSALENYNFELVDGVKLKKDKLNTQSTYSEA
DAGLB inh: diacylglycerol lipase beta (human) inhibition. inhibition, % at 5.17 µM. AID 504411. hit rate 0.059% among 340,000. HEK293T DAGLB membrane lysate, EnzChek fluorogenic substrate. Q8NCG7; in the data active means inhibition above about 34%
MIN6 prolif: MIN6 beta-cell proliferation induction. MIN6 cells proliferation, ATPlite luminescence, 48 h; cells starved in 0.2% serum; 100% = growth in 10% serum. proliferation, % at 10 µM. hit rate 0.29% among 330,000. AID 2380;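 active means compounds whose signal lies at least 3.5 SD above the mean of all wells on their plate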
Hits are given with their value; – = inactive; ? = inconclusive; · = no result given; + = active, no number.

SMILES	Myeloid diff 2	SENP1 inh	MT1-MMP act inh	CendR NRP1 mod	DAGLB inh	MIN6 prolif
COc1ccc(C(NC(=O)c2c(F)c(F)c(F)c(F)c2F)c2ccccc2)cc1 (stereo unspecified)	–	–	–	–	–	–
COc1ccc(/C=C(\NC(=O)c2ccccc2)C(=O)OC[C@@H]2CCC[N+]3(C)CCCCC23)cc1OC (stereo partly specified)	–	–	–	–	–	–
Cc1cc[n+](-c2[nH]c(=O)sc2/C=N/NC([S-])=Nc2ccccc2)cc1	–	–	–	55	–	–
CCN(CC)c1ccc(/C=C/c2cc(-c3ccccc3)c3ccccc3n2)cc1	+	–	–	–	–	·
Cn1cccc1/C=C1\CC(C(C)(C)C)C/C(=C\c2cccn2C)C1=O (stereo unspecified)	+	–	–	–	–	–
Cc1nc(C)c(-c2nnc(-c3ccc(C(C)(C)C)cc3)o2)cc1C(=O)NN	+	–	–	–	–	–
CC(=O)Nc1ccc(S(=O)(=O)Oc2ccc(/C=C3\SC(N)=NC3=O)cc2)cc1	–	–	–	–	–	–
Cc1c(C(c2ccccc2O)c2c(C)n(C)n(-c3ccccc3)c2=O)c(=O)n(-c2ccccc2)n1C	+	–	–	–	–	–
CC(=O)OCC1OC(OCc2cn(C[C@H]3CC[C@@H]([C@@H]4CC[C@H](Cn5cc(COC6OC(COC(C)=O)C(OC(C)=O)C(OC(C)=O)C6OC(C)=O)nn5)O4)O3)nn2)C(OC(C)=O)C(OC(C)=O)C1OC(C)=O (stereo partly specified)	–	–	–	–	–	–
CCCC(=Nc1ccc(N)cc1)C1=C(O)C(C(=O)OC)C(C)(C)CC1=O (stereo unspecified)	–	44	–	–	–	–
COc1cc(C)c2sc3ccccc3c(=O)c2c1NCCN(C)C	–	–	–	–	–	·
Cc1cc(C)n(-c2nnc3n2N=C(c2ccccc2)CS3)n1	–	–	–	–	–	–
COc1ccccc1N(C)S(=O)(=O)c1ccc(C(=O)OCC(=O)N2CCC2)cc1	–	–	–	–	–	–
Cc1ccccc1NC(=S)NCc1ccc2c(c1)cc(C)n2C	?	–	–	–	–	–
CSc1ccccc1NC(=O)CN(C)CC(=O)Nc1c(F)cccc1F	–	–	–	–	–	–
CCc1ccc(N=Nc2ccc(O)c3[nH]cnc23)cc1	+	76	–	–	–	–
Cc1c(C(=O)/C=C/N(C)C)nnn1-c1ccc(F)c(Cl)c1	–	–	–	38.2	·	–
c1ccc(COc2ncnc3c2ncn3CCCNCC2CCCO2)cc1 (stereo unspecified)	–	–	–	–	–	·
O=S(=O)(NCc1ccc(C(F)(F)F)cc1)c1ccc(-n2cnnn2)cc1	+	–	–	–	–	–
CCSc1nnc(-c2sc3nnc(-c4ccccc4)c(-c4ccccc4)c3c2N)o1	+	–	–	–	–	–
CCNc1cc2oc(=O)c(CN3CCOCC3)c(C)c2cc1C	–	–	–	25	–	–
O=C(Nc1ccc([N+](=O)[O-])cc1)c1cc(Cl)sc1Cl	+	–	–	–	–	–
COc1ccc(NC(=O)Nc2ccccc2SC)cc1	–	–	–	–	–	–
CN=c1sc2ccccc2n1CC(O)COCc1ccco1 (stereo unspecified)	+	–	–	–	–	–
COCc1cc(C)nc2sc(C(=O)N3CCN(c4ccccc4)CC3)c(N)c12	–	–	–	–	–	–
SMILES	Myeloid diff 2	SENP1 inh	MT1-MMP act inh	CendR NRP1 mod	DAGLB inh	MIN6 prolif
Cc1ccccc1CC(=O)Nc1ccc2c(c1)c(=O)n(C)n2-c1cccs1	–	–	–	27	·	·
N#Cc1nc(-c2ccc(F)cc2)oc1N1CCC(C(N)=O)CC1	–	–	–	–	–	–
COc1ccc(-n2c(COc3ccc(C)cc3)nnc2SCC(=O)O)cc1	–	–	–	–	–	–
O=C1c2ccccc2C(=O)N1CCCON1C(=O)c2ccccc2C1=O	–	–	–	–	–	–
CC1=NCCN1S(=O)(=O)c1cc([N+](=O)[O-])ccc1Cl	–	–	–	–	–	–
COc1ccc(OC)c(S(=O)(=O)N(C)CC(=O)Nc2ccc3c(c2)OCO3)c1	–	–	–	32	–	–
Cc1sc(NC(=S)NC(=O)c2ccco2)c(C(N)=O)c1C	–	–	–	–	–	–
O=C(COC(=O)Cc1ccc(Br)cc1)NC1CC1	–	–	–	–	–	–
CCOC(=O)N1CCN(C(=O)c2cc(COc3ccc(OC)cc3Cl)on2)CC1	–	–	–	25	–	–
CC(=O)Nc1ccc(C(C#N)c2ccccc2)cc1 (stereo unspecified)	–	–	–	–	–	–
O=C(Nc1ccc(S(=O)(=O)N2CCCCC2)cc1)c1ccc(=O)[nH]c1	–	–	–	–	–	–
COc1cc2c(cc1OC)C1Cc3ccc(OC)c(OC)c3CN1CC2 (stereo unspecified)	–	–	–	–	–	–
CC(C)n1nccc1NC(=O)Nc1ccccc1	–	–	–	–	–	–
N=C(c1cccc([N+](=O)[O-])c1)N1CCCCC1	–	–	–	–	–	–
CC1=C/C(=C(\c2cc(C)c(O)c(Br)c2)c2ccccc2S(=O)(=O)O)C=C(Br)C1=O	–	–	–	46	–	–
CC(NS(=O)(=O)c1cn(C)c(=O)n(C)c1=O)c1ccccc1 (stereo unspecified)	–	–	–	26	–	–
CCOc1ccc(C(=O)NC2CCN(C(=S)NCc3ccco3)CC2)cc1	–	–	–	26	–	–
Cc1oc(C)c2c(=O)ccc3c(c12)OC(N)=C(C#N)C3c1ccccc1Cl (stereo unspecified)	+	–	–	–	–	–
CN(C)c1ccc(N=Cc2ccco2)cc1	+	–	–	–	–	–
Cc1cc(Br)cn2c(Cc3cccc(Cl)c3)c(-c3ccco3)nc12	–	–	–	–	·	·
O=C(/C=C/c1ccc(-c2ccccc2[N+](=O)[O-])o1)c1ccco1	–	–	–	27.8	–	–
CCc1ccc2nc(N3CCN(C(=O)C(C)(C)C)CC3)sc2c1	+	–	–	–	–	–
COc1ccc(NC(=O)CSc2nnc(-c3ccco3)c(-c3ccco3)n2)cc1OC	–	–	–	–	–	–
S=C(NCCCNC(=S)Nc1ccccc1)Nc1ccccc1	–	–	–	48	–	–
COc1ccccc1/C=C1/SC(=S)N(C(C)C(=O)NC2C=CS(=O)(=O)C2)C1=O (stereo unspecified)	–	–	–	–	–	–
Cc1ccccc1-c1nnc(SCC(=O)NC2CCCC2)o1	–	–	–	–	–	–
CNc1ccc2nnc(C(F)(F)C(F)(F)C(F)(F)F)n2n1	–	–	–	–	–	–
COC(=O)c1c([N+](=O)[O-])c(OC)c(OC)c(OC)c1[N+](=O)[O-]	–	–	–	–	–	–
